Consider two compounds from ChEMBL document CHEMBL4184148 (Bioorg Med Chem Lett, 2017).

In test [1] the test system is Hepatocyte growth factor receptor (Homo sapiens), P08581 [M1250T]. Nature of the test: Binding affinity to human partial length MET M1250T mutant (D1010 to S1367 residues) expressed in Escherichia coli BL21 at 1 uM by Kinomescan method relative to control.
In test [2] the target is Mitogen-activated protein kinase kinase kinase 14 (Homo sapiens) (UniProt Q99558). Nature of the test: Binding affinity to wild-type human partial length NIK (L318 to P947 residues) expressed in HEK293 cells at 1 uM by Kinomescan method relative to control. The test is classed as cell-based.
The target of test [3] is RAC-alpha serine/threonine-protein kinase (Homo sapiens) (UniProt P31749). Kind of test: Binding affinity to wild-type human partial length AKT1 expressed in Escherichia coli BL21 at 1 uM by Kinomescan method relative to control. In a few lines:
(§1)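 Kinome-wide competition binding panel run by an outside provider, with each compound tested at a single concentration. Activity is read against the kinase panel.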

Test [4] concerns the target Dual specificity protein kinase CLK1 (Homo sapiens) (UniProt P49759). Kind of test: Binding affinity to wild-type human full length CLK1 (M1 to I484 residues) expressed in Escherichia coli BL21 at 1 uM by Kinomescan method relative to control. In a few lines: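 Run as one kinome-wide competition binding panel with each compound at a single fixed concentration. Results were plotted as a kinome-wide selectivity map.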

In test [5] the test system is Phosphatidylinositol 4,5-bisphosphate 3-kinase catalytic subunit alpha isoform (Homo sapiens), P42336 [E545K]. Kind of test: Binding affinity to human partial length PIK3CA E545K mutant (R108 to N1068 residues) expressed in HEK293 cells at 1 uM by Kinomescan method relative to control. The test is classed as cell-based.
In test [6] the test system is Phosphatidylinositol 4,5-bisphosphate 3-kinase catalytic subunit alpha isoform (Homo sapiens), P42336 [I800L]. Nature of the test: Binding affinity to human partial length PIK3CA I800L mutant (R108 to N1068 residues) expressed in HEK293 cells at 1 uM by Kinomescan method relative to control. In kind it is cell-based.
Test [7] deals with Cyclin-dependent kinase 4 (Homo sapiens) (UniProt P11802). Kind of test: Binding affinity to wild-type human full length CDK4 (M1 to E303 residues) expressed in HEK293 cells at 1 uM by Kinomescan method relative to control. In kind it is cell-based.
In test [8] the target is Serine/threonine-protein kinase 32B (Homo sapiens) (UniProt Q9NY57). Nature of the test: Binding affinity to wild-type human full length YANK2 (M1 to S414 residues) expressed in Escherichia coli BL21 at 1 uM by Kinomescan method relative to control. In a few lines:
as §1

Test [9] has as its target Epithelial discoidin domain-containing receptor 1 (Homo sapiens) (UniProt Q08345). Nature of the test: Binding affinity to wild-type human partial length DDR1 (R565 to V876 residues) expressed in Escherichia coli BL21 at 1 uM by Kinomescan method relative to control.
The target of test [10] is Ribosomal protein S6 kinase alpha-2 (Homo sapiens) (UniProt Q15349). Kind of test: Binding affinity to wild-type human partial length N-terminal RSK2 kinase domain 1 (M1 to D394 residues) expressed in HEK293 cells at 1 uM by Kinomescan method relative to control. In kind it is cell-based.
Test [11] addresses Ribosomal protein S6 kinase alpha-1 (Homo sapiens) (UniProt Q15418). Nature of the test: Binding affinity to wild-type human partial length C-terminal RSK1 kinase domain 2 (P360 to L681 residues) expressed in Escherichia coli BL21 at 1 uM by Kinomescan method relative to control.
In test [12] the target is Calcium/calmodulin-dependent protein kinase type II subunit gamma (Homo sapiens) (UniProt Q13555). Kind of test: Binding affinity to wild-type human partial length CAMK2G (R9 to A303 residues) expressed in Escherichia coli BL21 at 1 uM by Kinomescan method relative to control.
Test [13] has as its target Tyrosine-protein kinase Srms (Homo sapiens) (UniProt Q9H3Y6). Nature of the test: Binding affinity to wild-type human partial length SRMS (L208 to P488 residues) expressed in HEK293 cells at 1 uM by Kinomescan method relative to control. The test is classed as cell-based.
For test [14], the target named is Myosin light chain kinase family member 4 (Homo sapiens) (UniProt Q86YV6). Kind of test: Binding affinity to wild-type human partial length MYLK4 (V79 to S380 residues) expressed in Escherichia coli BL21 at 1 uM by Kinomescan method relative to control.
Test [15] addresses Serine/threonine-protein kinase BRSK2 (Homo sapiens) (UniProt Q8IWQ3). Kind of test: Binding affinity to wild-type human full length BRSK2 (M1 to L674 residues) expressed in Escherichia coli BL21 at 1 uM by Kinomescan method relative to control.
Test [16] addresses Serine/threonine-protein kinase PLK2 (Homo sapiens) (UniProt Q9NYY3). Kind of test: Binding affinity to wild-type human partial length PLK2 (H58 to F354 residues) expressed in HEK293 cells at 1 uM by Kinomescan method relative to control. The test is classed as cell-based.
In test [17] the target is Tyrosine-protein kinase Fes/Fps (Homo sapiens) (UniProt P07332). Nature of the test: Binding affinity to wild-type human partial length FES (I527 to R822 residues) expressed in Escherichia coli BL21 at 1 uM by Kinomescan method relative to control.
Test [18] deals with Rho-associated protein kinase 1 (Homo sapiens) (UniProt Q13464). Nature of the test: Binding affinity to wild-type human partial length ROCK1 (M1 to R415 residues) expressed in HEK293 cells at 1 uM by Kinomescan method relative to control. In kind it is cell-based.
The target in test [19] is Tyrosine-protein kinase ABL1 (Homo sapiens) (UniProt P00519). Kind of test: Binding affinity to wild-type human phosphorylated ABL1 (S229 to K512 residues) expressed in HEK293 cells at 1 uM by Kinomescan method relative to control. In kind it is cell-based.
In test [20] the target is Ankyrin repeat and protein kinase domain-containing protein 1 (Homo sapiens) (UniProt Q8NFD2). Nature of the test: Binding affinity to wild-type human partial length ANKK1 (M1 to A305 residues) expressed in HEK293 cells at 1 uM by Kinomescan method relative to control. In kind it is cell-based. In a few lines:
as §1

Test [21] concerns the target Cyclin-dependent kinase 15 (Homo sapiens) (UniProt Q96Q40). Kind of test: Binding affinity to wild-type human full length PFTAIRE2 (M1 to W384 residues) expressed in Escherichia coli BL21 at 1 uM by Kinomescan method relative to control. Put shortly:
as §1

The target of test [22] is Serine/threonine-protein kinase SIK2 (Homo sapiens) (UniProt Q9H0K1). Kind of test: Binding affinity to wild-type human full length SIK2 (M1 to N926 residues) expressed in Escherichia coli BL21 at 1 uM by Kinomescan method relative to control. Put shortly:
as §1

Test [23] has as its target Tyrosine-protein kinase FRK (Homo sapiens) (UniProt P42685). Kind of test: Binding affinity to wild-type human partial length FRK (A215 to F503 residues) expressed in Escherichia coli BL21 at 1 uM by Kinomescan method relative to control.
Test [24] has as its target Cyclin-G-associated kinase (Homo sapiens) (UniProt O14976). Nature of the test: Binding affinity to wild-type human partial length GAK (G13 to Y338 residues) expressed in Escherichia coli BL21 at 1 uM by Kinomescan method relative to control.

Chain of Tyrosine-protein kinase FRK (Homo sapiens) (P42685 whole entry, the tested form may be a part): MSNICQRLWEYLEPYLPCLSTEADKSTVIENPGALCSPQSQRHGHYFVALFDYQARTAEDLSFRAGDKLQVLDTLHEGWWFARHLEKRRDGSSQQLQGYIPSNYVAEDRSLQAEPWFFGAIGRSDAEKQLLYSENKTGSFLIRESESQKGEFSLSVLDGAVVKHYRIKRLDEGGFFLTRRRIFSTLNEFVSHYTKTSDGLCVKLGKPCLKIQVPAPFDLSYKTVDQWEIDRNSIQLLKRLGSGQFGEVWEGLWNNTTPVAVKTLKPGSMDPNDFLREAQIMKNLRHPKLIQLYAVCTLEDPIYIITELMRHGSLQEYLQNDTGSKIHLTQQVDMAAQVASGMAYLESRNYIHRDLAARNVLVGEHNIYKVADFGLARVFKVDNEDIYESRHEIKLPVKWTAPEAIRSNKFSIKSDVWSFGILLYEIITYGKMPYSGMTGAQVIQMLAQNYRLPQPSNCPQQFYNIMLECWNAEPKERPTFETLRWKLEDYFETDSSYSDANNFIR
Chain of Phosphatidylinositol 4,5-bisphosphate 3-kinase catalytic subunit alpha isoform (Homo sapiens), P42336 [E545K] (P42336 whole entry E545K, the tested form may be a part, canonical isoform): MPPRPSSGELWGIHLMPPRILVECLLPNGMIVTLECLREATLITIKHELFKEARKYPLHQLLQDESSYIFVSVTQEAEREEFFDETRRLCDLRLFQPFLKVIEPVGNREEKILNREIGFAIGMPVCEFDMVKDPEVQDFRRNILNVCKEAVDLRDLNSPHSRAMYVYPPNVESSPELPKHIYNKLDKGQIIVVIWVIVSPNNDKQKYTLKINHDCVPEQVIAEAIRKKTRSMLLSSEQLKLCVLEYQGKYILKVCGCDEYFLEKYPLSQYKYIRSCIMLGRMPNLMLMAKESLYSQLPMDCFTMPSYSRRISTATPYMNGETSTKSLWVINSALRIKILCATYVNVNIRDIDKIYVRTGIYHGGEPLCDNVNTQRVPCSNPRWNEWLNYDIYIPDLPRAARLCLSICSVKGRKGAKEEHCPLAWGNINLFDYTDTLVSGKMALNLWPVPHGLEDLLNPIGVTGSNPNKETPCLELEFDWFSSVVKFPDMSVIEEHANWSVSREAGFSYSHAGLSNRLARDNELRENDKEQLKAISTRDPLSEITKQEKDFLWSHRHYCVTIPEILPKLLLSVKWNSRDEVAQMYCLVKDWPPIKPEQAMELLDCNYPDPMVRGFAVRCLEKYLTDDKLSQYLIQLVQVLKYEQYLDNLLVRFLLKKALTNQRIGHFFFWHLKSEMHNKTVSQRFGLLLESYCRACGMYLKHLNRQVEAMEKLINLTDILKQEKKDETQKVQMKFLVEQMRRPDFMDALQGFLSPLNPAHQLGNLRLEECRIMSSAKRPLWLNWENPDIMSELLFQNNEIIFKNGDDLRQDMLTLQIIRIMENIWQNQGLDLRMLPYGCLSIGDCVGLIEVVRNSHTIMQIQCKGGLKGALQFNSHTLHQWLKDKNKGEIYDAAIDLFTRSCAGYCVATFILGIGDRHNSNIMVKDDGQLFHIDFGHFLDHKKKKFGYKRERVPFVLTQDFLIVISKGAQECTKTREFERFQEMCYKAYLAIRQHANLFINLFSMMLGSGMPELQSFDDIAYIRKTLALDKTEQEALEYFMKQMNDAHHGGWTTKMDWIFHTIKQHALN
Chain of Serine/threonine-protein kinase SIK2 (Homo sapiens) (Q9H0K1 whole entry, looked up, the tested form may be a part): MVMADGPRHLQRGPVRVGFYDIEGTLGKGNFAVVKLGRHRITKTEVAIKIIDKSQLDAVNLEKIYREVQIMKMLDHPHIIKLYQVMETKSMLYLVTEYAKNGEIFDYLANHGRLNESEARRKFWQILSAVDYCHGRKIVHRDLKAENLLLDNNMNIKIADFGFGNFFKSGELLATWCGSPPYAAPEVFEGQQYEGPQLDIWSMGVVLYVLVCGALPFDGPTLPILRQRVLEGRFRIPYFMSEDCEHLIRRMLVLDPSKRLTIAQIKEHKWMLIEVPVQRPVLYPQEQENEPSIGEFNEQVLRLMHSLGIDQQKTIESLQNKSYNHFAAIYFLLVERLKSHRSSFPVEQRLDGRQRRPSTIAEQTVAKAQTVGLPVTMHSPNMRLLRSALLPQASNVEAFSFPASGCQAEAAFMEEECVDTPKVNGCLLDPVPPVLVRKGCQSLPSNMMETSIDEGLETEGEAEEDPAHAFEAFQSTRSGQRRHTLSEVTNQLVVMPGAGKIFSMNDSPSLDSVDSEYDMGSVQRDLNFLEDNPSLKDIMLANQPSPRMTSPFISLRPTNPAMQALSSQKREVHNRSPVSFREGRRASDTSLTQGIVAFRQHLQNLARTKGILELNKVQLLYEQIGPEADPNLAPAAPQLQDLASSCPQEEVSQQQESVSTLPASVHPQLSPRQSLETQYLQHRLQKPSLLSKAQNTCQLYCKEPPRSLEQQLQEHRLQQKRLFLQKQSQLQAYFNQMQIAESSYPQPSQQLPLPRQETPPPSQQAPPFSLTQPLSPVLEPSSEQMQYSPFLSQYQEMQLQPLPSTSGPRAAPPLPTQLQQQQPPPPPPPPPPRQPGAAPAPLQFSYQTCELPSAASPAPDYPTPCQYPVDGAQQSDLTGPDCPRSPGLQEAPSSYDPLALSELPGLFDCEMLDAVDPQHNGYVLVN
Chain of Dual specificity protein kinase CLK1 (Homo sapiens) (P49759 whole entry, looked up, the tested form may be a part): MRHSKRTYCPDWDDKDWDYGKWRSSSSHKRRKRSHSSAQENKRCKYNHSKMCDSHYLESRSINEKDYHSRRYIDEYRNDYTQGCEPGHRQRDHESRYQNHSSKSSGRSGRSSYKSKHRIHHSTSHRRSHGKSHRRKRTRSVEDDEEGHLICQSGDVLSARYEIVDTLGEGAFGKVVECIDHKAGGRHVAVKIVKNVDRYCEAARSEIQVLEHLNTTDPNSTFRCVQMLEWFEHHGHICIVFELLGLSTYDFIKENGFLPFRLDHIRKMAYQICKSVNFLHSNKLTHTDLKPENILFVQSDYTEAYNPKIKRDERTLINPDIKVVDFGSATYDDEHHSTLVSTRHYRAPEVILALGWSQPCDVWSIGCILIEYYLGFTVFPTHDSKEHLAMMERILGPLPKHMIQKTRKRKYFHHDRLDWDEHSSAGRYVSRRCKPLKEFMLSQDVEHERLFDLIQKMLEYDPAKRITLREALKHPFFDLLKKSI
Chain of Serine/threonine-protein kinase 32B (Homo sapiens) (Q9NY57 whole entry, the tested form may be a part): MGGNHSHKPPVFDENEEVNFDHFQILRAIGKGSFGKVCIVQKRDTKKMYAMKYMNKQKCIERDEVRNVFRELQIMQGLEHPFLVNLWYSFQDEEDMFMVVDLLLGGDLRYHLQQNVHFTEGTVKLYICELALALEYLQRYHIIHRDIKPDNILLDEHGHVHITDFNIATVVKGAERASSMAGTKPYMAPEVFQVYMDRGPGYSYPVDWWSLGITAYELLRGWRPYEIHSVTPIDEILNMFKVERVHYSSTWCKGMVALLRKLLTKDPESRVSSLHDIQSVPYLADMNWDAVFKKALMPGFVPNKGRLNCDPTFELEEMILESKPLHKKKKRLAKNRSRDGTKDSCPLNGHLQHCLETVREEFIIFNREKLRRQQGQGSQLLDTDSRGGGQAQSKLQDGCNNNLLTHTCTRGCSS
Chain of Ribosomal protein S6 kinase alpha-1 (Homo sapiens) (Q15418 whole entry, the tested form may be a part): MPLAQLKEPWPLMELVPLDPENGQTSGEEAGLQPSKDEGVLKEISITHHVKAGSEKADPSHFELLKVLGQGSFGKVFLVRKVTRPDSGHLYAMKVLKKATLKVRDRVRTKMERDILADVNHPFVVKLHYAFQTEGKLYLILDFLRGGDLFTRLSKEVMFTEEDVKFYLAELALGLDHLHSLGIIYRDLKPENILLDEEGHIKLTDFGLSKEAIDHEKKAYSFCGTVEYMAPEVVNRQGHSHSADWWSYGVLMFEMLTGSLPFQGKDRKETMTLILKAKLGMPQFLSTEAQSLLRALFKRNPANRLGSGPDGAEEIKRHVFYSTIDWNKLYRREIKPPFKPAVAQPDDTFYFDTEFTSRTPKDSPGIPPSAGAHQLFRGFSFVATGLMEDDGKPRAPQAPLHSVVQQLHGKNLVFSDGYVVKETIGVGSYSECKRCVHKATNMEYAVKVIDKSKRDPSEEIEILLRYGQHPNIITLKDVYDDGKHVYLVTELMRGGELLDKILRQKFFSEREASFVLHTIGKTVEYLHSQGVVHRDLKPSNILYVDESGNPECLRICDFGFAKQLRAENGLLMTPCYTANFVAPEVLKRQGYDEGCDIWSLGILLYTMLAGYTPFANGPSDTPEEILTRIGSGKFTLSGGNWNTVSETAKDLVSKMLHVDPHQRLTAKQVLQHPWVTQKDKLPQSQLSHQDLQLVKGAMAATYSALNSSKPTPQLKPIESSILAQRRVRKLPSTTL
Chain of Serine/threonine-protein kinase BRSK2 (Homo sapiens) (Q8IWQ3 whole entry, the tested form may be a part): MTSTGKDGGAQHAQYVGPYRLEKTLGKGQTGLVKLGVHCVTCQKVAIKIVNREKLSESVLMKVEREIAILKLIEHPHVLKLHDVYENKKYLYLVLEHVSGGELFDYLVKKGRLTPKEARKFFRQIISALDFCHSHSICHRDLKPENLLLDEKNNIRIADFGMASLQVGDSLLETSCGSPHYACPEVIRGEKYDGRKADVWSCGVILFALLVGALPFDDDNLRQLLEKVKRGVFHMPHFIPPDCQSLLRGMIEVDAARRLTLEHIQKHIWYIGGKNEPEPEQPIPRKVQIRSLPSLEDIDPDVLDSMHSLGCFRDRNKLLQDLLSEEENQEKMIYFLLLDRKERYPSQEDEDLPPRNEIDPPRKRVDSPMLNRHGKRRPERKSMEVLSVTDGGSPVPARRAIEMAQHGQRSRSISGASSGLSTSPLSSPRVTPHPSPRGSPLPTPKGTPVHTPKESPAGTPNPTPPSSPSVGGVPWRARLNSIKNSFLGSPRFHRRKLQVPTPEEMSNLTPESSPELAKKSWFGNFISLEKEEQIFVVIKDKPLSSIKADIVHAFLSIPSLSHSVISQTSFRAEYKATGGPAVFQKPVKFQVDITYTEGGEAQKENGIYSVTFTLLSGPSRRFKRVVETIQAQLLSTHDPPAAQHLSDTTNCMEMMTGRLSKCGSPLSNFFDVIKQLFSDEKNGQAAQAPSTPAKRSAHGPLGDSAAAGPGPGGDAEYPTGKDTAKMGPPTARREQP

Take `CCC(=O)Nc1ccc(C(=O)Nc2ccc(Nc3ncc4c(n3)N(C)c3ccc(C)cc3C(=O)N4C)cc2)cc1`: the Activity amounted to 93% in [1]; 100% in test [2]; 99% in test [3]; 98% in test [4]; 76% in test [5]; 78% in [6]. In addition, the Activity in test [7] amounted to 89%; in test [8], 100%; in test [9], 86%; in [10], 66%; in [11], 99%; in test [12], 97%. The Activity in [13] amounted to 89%; in test [14], 100%; in test [15], 88%; in [16], 74%; in test [17], 99%; in test [18], 72%. Also, the Activity in [19] came to 90%; in [20], 60%; in test [21] it was 100%; in test [22] it was 78%; in test [23], 100%; in test [24], 99%.
Take `C=CC(=O)Nc1ccc(C(=O)Nc2ccc(Nc3ncc4c(n3)N(C)c3ccc(C)cc3C(=O)N4C)cc2)cc1`: the Activity in [1] came out at 93%; in test [2] it was 99%; in [3] it was 100%; in test [4], 100%; in [5], 72%; in test [6], 76%. For the same compound, the Activity amounted to 100% in test [7]; 100% in test [8]; 92% in [9]; 82% in test [10]; 96% in test [11]; 100% in [12]. Further, the Activity came out at 73% in test [13]; 100% in test [14]; 98% in [15]; 90% in test [16]; 90% in test [17]; 100% in test [18]. The Activity in test [19] is 94%; in test [20] it was 92%; in test [21] it was 99%; in [22] it was 89%; in [23], 95%; in test [24], 82%.
